Data as given in ChEMBL document CHEMBL1156776, “Hybrid inhibitors of phosphatidylinositol 3-kinase (PI3K) and the mammalian target of rapamycin (mTOR): design, synthesis, and superior antitumor activity of novel wortmannin-rapamycin conjugates” (J Med Chem, 2010).
Converted amounts (≈) assume the structure as drawn. Values belong to the compound of their own block, whether it stands above or below them. The source made the active and inactive calls. The rule behind the calls is not given here.

How the values were obtained:
[1] = Inhibition of PI3K
[2] = target: Serine/threonine-protein kinase mTOR (Homo sapiens) (UniProt P42345); assay: Inhibition of mTOR
U-87MG ATCC [3] = assay: Antitumor activity against human U87MG cells xenografted in nude mouse assessed as inhibition of AKT S473 phosphorylation at 10 mg/kg, iv administered as single dose measured after 2 hrs; type: functional, organism-based; set-up: dose 10 mg/kg
Outline: (§1)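 Nude mice bearing U87MG tumors got a single iv dose. Tumors were excised 2 h later and analysed by Western blot for phosphoproteins (AKT S473, T308) against vehicle-treated controls.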

[4] = Solubility in water; type: physicochemical
U-87MG ATCC [5] = assay: Antitumor activity against human U87MG cells xenografted in nude mouse assessed as inhibition of AKT T308 phosphorylation at 10 mg/kg, iv administered as single dose measured after 2 hrs; type: functional, organism-based; set-up: dose 10 mg/kg; outline: as §1
U-87MG ATCC [6] = assay: Antitumor activity against human U87MG cells xenografted in nude mouse assessed as inhibition of S6K phosphorylation at 10 mg/kg, iv administered as single dose measured after 2 hrs; type: functional, organism-based; set-up: dose 10 mg/kg
A498 [7] = assay: Antitumor activity against human A498 cells xenografted in nude mouse assessed as tumor growth inhibition at 25 mg/kg, iv once weekly
[8] = Stability in mouse plasma assessed as compound remaining after 120 mins relative to basal level; type: ADME, cell-free; conditions: read-out: Stability
Outline: (§2)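 Compound was incubated in heparinized plasma at 37 °C for 2 h. Samples taken at various time points were quenched with acetonitrile, dried under nitrogen and reconstituted in methanol/water 20:80. Intact compound was quantified by LC/MS.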

HT-29 = assay: Antitumor activity against human HT-29 cells xenografted in nude mouse assessed as tumor growth inhibition at 15 mg/kg, iv once weekly; type: functional, organism-based; set-up: dose 15 mg/kg
Outline: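 Nude mice bearing HT29 colon xenografts were randomized into groups (n = 10) and dosed iv once weekly. Agents were in 5% dextrose in water, or in 4% ethanol/5% polysorbate 80/5% PEG400 for the rapamycin-type agent. Tumor growth was monitored against vehicle.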

U-87MG ATCC [9] = assay: Antitumor activity against human U87MG cells xenografted in nude mouse assessed as inhibition of AKT T308 phosphorylation at 15 mg/kg, iv administered as single dose measured after 2 hrs; type: functional, organism-based; set-up: dose 15 mg/kg; outline: as §1
A498 [10] = assay: Antitumor activity against human A498 cells xenografted in nude mouse assessed as tumor growth inhibition at 30 mg/kg, iv once weekly
[11] = Stability in mouse plasma assessed as compound remaining after 60 mins relative to basal level; type: ADME, cell-free; conditions: read-out: Stability; outline: as §2
[12] = Stability in rat plasma assessed as compound remaining after 90 mins relative to basal level; type: ADME, cell-free; conditions: read-out: Stability; outline: as §2
Homo sapiens [13] = species: Homo sapiens; assay: Stability in human plasma assessed as compound remaining after 30 mins relative to basal level
Homo sapiens [14] = species: Homo sapiens; assay: Stability in human plasma assessed as compound remaining after 60 mins relative to basal level
Homo sapiens [15] = species: Homo sapiens; assay: Stability in human plasma assessed as compound remaining after 5 mins relative to basal level
[16] = Stability in nude mouse whole blood assessed as 8-((4S,4aR,6aS,7S,9aR,E)-5-(carboxyoxy)-1-(((3-(dimethylamino)propyl)(methyl)amino)methylene)-11-hydroxy-4-(methoxymethyl)-4a-methyl-2,10-dioxo-1,2,4,4a,5,6,6a,7,8,9,9a,10-dodecahydroindeno[4,5-h]isochromen-7-yloxy)-8-oxooctanoic acid formation; type: ADME, tissue-based
Outline: (§3)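 Compound was incubated in nude mouse plasma or whole blood at 37 °C for 2 h, with heparin or sodium fluoride/EDTA as anticoagulant. Time-point samples were quenched with acetonitrile, dried, reconstituted and analysed by LC/MS for parent and hydrolysis products.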

[17] = Stability in rat plasma assessed as compound remaining after 15 mins relative to basal level; type: ADME, cell-free; conditions: read-out: Stability; outline: as §2
Homo sapiens [18] = species: Homo sapiens; assay: Stability in human plasma assessed as compound remaining after 15 mins relative to basal level
[19] = Stability in nude mouse whole blood assessed as rapamycin formation; type: ADME, tissue-based; outline: as §3
[20] = Stability in rat plasma assessed as compound remaining after 5 mins relative to basal level; type: ADME, cell-free; conditions: read-out: Stability; outline: as §2
[21] = Stability in nude mouse liver microsomes assessed as compound remaining after 30 mins; type: ADME, Microsome; conditions: read-out: Stability
Outline: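 Female nude mouse liver microsomes were incubated with compound for 30 min at 37 °C, with NADPH dependence examined. Remaining parent and hydrolysis products were measured.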

[22] = Stability in mouse plasma assessed as compound remaining after 5 mins relative to basal level; type: ADME, cell-free; conditions: read-out: Stability; outline: as §2
U-87MG ATCC [23] = assay: Antitumor activity against human U87MG cells xenografted in nude mouse assessed as inhibition of S6K phosphorylation at 15 mg/kg, iv administered as single dose measured after 2 hrs; type: functional, organism-based; set-up: dose 15 mg/kg
[24] = Stability in rat plasma assessed as compound remaining after 30 mins relative to basal level; type: ADME, cell-free; conditions: read-out: Stability; outline: as §2
[25] = Stability in rat plasma assessed as compound remaining after 60 mins relative to basal level; type: ADME, cell-free; conditions: read-out: Stability; outline: as §2
[26] = Stability in mouse plasma assessed as compound remaining after 15 mins relative to basal level; type: ADME, cell-free; conditions: read-out: Stability; outline: as §2
Homo sapiens [27] = species: Homo sapiens; assay: Stability in human plasma assessed as compound remaining after 90 mins relative to basal level
[28] = Stability in mouse plasma assessed as compound remaining after 90 mins relative to basal level; type: ADME, cell-free; conditions: read-out: Stability; outline: as §2
Homo sapiens [29] = species: Homo sapiens; assay: Stability in human plasma assessed as compound remaining after 120 mins relative to basal level
U-87MG ATCC [30] = assay: Antitumor activity against human U87MG cells xenografted in nude mouse assessed as tumor growth inhibition administered iv once weekly; type: functional
Outline: (§4)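 U87MG glioma xenografts in nude mice were staged and randomized (n = 10). Dosing was iv once weekly in D5W (days 0, 6 or days 0, 6, 13), with vehicle controls. Tumor volume was measured twice weekly.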

[31] = Stability in human liver microsomes assessed as compound remaining after 30 mins; type: ADME, Microsome; conditions: read-out: Stability
Outline: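 Compound (10 μM) was incubated with human liver microsomes (1 mg/mL) at 37 °C for 30 min, alongside buffer (pH 7.4) and boiled-microsome controls. NADPH dependence was examined. Reactions were quenched with 3 volumes of cold acetonitrile.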

U-87MG ATCC [32] = assay: Antitumor activity against human U87MG cells xenografted in nude mouse assessed as inhibition of AKT S473 phosphorylation at 15 mg/kg, iv administered as single dose measured after 2 hrs; type: functional, organism-based; set-up: dose 15 mg/kg; outline: as §1
[33] = Stability in nude mouse whole blood assessed as release of (4S,4aR,6aS,7S,9aR,E)-1-(((3-(dimethylamino)propyl)(methyl)amino)methylene)-7,11-dihydroxy-4-(methoxymethyl)-4a-methyl-2,10-dioxo-1,2,4,4a,5,6,6a,7,8,9,9a,10-dodecahydroindeno[4,5-h]isochromen-5-yl hydrogen carbonate; type: ADME, tissue-based; outline: as §3
U-87MG ATCC [34] = assay: Antitumor activity against human U87MG cells xenografted in nude mouse assessed as tumor growth inhibition at 3 mg/kg, iv once weekly; type: functional, organism-based; set-up: dose 3 mg/kg; outline: as §4
[35] = Stability in mouse plasma assessed as compound remaining after 30 mins relative to basal level; type: ADME, cell-free; conditions: read-out: Stability; outline: as §2
[36] = Stability in rat plasma assessed as compound remaining after 120 mins relative to basal level; type: ADME, cell-free; conditions: read-out: Stability; outline: as §2
Plasma [37] = assay: Stability in mouse plasma in presence of esterase inhibitor sodium fluoride; type: ADME, cell-free; outline: as §3
U-87MG ATCC [38] = assay: Antitumor activity against human U87MG cells xenografted in nude mouse assessed as tumor growth inhibition at 5 mg/kg, iv once weekly; type: functional, organism-based; set-up: dose 5 mg/kg; outline: as §4
Plasma [39] = assay: Stability in human plasma after 5 hrs; type: ADME, cell-free
Plasma [40] = assay: Stability in mouse plasma after 5 hrs; type: ADME, cell-free
Plasma [41] = assay: Stability in rat plasma after 5 hrs; type: ADME, cell-free

inhibition [1]: inactive | inhibition [2]: inactive
Compound: COC[C@H]1OC(=O)/C(=C\N(C)CCCN(C)C)C2=C(O)C(=O)C3=C([C@H](OC(C)=O)C[C@]4(C)[C@@H](OC(=O)CCCCCCC(=O)O[C@H]5CC[C@H](C[C@@H](C)[C@@H]6CC(=O)[C@H](C)/C=C(\C)[C@@H](O)[C@@H](OC)C(=O)[C@H](C)C[C@H](C)/C=C/C=C/C=C(\C)[C@@H](OC)C[C@@H]7CC[C@@H](C)[C@@](O)(O7)C(=O)C(=O)N7CCCC[C@H]7C(=O)O6)CC5)CC[C@@H]34)[C@]21C

solubility ([4]; buffer): Insoluble
Compound: CO[C@H]1C[C@@H]2CC[C@@H](C)[C@@](O)(O2)C(=O)C(=O)N2CCCC[C@H]2C(=O)O[C@H]([C@H](C)C[C@@H]2CC[C@@H](O)[C@H](OC)C2)CC(=O)[C@H](C)/C=C(\C)[C@@H](O)[C@@H](OC)C(=O)[C@H](C)C[C@H](C)/C=C/C=C/C=C/1C [SIROLIMUS]
Activity (U-87MG ATCC [3]): inactive | Activity (U-87MG ATCC [5]): inactive | Activity (U-87MG ATCC [6]): Active | Activity (A498 [7]): Active

remaining at 2 h [8]: 8% | remaining at 1 h [11]: 13% | remaining at 1.5 h [12]: 53% | remaining at 0.5 h (Homo sapiens [13]): 91% | remaining at 1 h (Homo sapiens [14]): 83% | inhibition [1]: inactive | inhibition [2]: inactive | remaining at 5 min (Homo sapiens [15]): 86% | Stability [16]: Unstable | remaining at 0.25 h [17]: 80% | remaining at 0.25 h (Homo sapiens [18]): 93% | Stability [19]: Unstable | remaining at 5 min [20]: 91% | remaining at 0.5 h [21]: ≥ 50% | solubility ([4]; buffer): Soluble | solubility ([4]; water, read-out: solubility): 460 µg/mL (≈ 288 µM) | remaining at 5 min [22]: 53% | remaining at 0.5 h [24]: 71% | remaining at 1 h [25]: 64% | remaining at 0.25 h [26]: 39% | remaining at 1.5 h (Homo sapiens [27]): 82% | remaining at 1.5 h [28]: 10% | remaining at 2 h (Homo sapiens [29]): 83% | remaining at 0.5 h [31]: ≥ 50% | Stability [33]: Stable | remaining at 0.5 h [35]: 18% | remaining at 2 h [36]: 46% | Stability (Plasma [37]): Stable
Compound: COC[C@H]1OC(=O)/C(=C\N(C)CCCN(C)C)C2=C(O)C(=O)C3=C([C@H](OC(C)=O)C[C@]4(C)[C@@H](OC(=O)CCCCCCC(=O)O[C@@H]5CC[C@@H](C[C@@H](C)[C@@H]6CC(=O)[C@H](C)/C=C(\C)[C@@H](O)[C@@H](OC)C(=O)[C@H](C)C[C@H](C)/C=C/C=C/C=C(\C)[C@@H](OC)C[C@@H]7CC[C@@H](C)[C@@](O)(O7)C(=O)C(=O)N7CCCC[C@H]7C(=O)O6)C[C@H]5OC)CC[C@@H]34)[C@]21C
Activity (HT-29): Active | Activity (U-87MG ATCC [9]): Active | Activity (A498 [10]): Active | Activity (U-87MG ATCC [23]): Active | Activity (U-87MG ATCC [30]): Dose-dependent effect | Activity (U-87MG ATCC [32]): Active | Activity (U-87MG ATCC [34]): Active | Activity (U-87MG ATCC [38]): Active

inhibition [1]: inactive | inhibition [2]: inactive | Stability (Plasma [39]): Stable | Stability (Plasma [40]): Stable | Stability (Plasma [41]): Stable
Compound: C=CCN(/C=C1\C(=O)O[C@H](COC)[C@@]2(C)C1=C(O)C(=O)C1=C2[C@H](OC(C)=O)C[C@]2(C)[C@@H](OC(=O)CCCCCCC(=O)O[C@H]3CC[C@H](C[C@@H](C)[C@@H]4CC(=O)[C@H](C)/C=C(\C)[C@@H](O)[C@@H](OC)C(=O)[C@H](C)C[C@H](C)/C=C/C=C/C=C(\C)[C@@H](OC)C[C@@H]5CC[C@@H](C)[C@@](O)(O5)C(=O)C(=O)N5CCCC[C@H]5C(=O)O4)CC3)CC[C@@H]12)CC=C
